Data on 16 compounds can be found in PubChem BioAssay.

The nature of test [1]: Her2 expression decrease, cell viability multiplex – SKBR3 breast tumor cells, AlphaScreen, ATP viability, primary screen (AID 461).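 For Her2 level: lower value means less Her2 protein in the cells.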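 For viability: percent of carrier control wells set as 100% viability.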 To be noted: SKBR3 Her2 protein level, 18-24 h, measured here: SKBR3 viability, ATP luminescence, at 10 µM.
In test [2] the target is Receptor tyrosine-protein kinase erbB-2 (Homo sapiens) (UniProt P04626). The description is as above. To be noted: 18-24 h, at 10 µM, stronger effect = lower value.
Receptor tyrosine-protein kinase erbB-2 (Homo sapiens), sequence (P04626 whole entry, looked up): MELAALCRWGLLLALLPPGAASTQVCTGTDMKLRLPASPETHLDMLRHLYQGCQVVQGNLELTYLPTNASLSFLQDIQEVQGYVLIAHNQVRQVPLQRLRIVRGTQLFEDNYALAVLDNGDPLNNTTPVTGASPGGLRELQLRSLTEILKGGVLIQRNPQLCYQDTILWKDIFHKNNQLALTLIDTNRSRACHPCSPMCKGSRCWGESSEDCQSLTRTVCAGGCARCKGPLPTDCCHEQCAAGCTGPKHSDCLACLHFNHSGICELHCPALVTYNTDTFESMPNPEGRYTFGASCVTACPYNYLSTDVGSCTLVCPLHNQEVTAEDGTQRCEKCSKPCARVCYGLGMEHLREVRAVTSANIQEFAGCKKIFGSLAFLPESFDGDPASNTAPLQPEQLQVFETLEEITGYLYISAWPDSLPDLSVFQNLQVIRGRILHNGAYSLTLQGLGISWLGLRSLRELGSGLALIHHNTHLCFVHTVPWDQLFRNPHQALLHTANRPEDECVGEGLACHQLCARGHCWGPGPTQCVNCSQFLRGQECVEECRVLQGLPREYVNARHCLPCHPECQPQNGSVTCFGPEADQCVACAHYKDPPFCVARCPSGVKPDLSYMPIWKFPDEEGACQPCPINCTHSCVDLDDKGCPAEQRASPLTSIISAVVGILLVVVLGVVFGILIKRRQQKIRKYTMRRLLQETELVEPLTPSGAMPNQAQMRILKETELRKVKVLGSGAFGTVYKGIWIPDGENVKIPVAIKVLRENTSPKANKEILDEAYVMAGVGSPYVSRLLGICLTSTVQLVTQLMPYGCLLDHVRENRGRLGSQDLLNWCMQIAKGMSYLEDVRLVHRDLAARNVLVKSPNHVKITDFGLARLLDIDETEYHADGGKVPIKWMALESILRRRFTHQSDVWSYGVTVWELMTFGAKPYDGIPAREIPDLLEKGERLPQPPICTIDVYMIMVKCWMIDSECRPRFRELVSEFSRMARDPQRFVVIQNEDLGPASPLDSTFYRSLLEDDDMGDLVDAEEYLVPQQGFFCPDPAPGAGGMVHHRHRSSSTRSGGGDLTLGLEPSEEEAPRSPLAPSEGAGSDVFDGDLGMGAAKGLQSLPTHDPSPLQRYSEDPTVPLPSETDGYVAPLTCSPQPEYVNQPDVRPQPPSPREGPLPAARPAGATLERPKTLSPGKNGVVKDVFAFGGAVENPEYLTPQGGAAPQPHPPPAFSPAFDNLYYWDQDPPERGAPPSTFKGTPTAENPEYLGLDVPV
Test [3] is described as follows: reduced viability of SK-BR-3 breast cancer cells – cell-based, 24 h, human, pilot screen (AID 572;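 active = viability at or below 10% of carrier control in both of two separate runs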;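 note: compound exposure lasted between 18 and 24 h rather than exactly 24 h; 100% = carrier-treated control wells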). Conditions: SK-BR-3 viability, CellTiter-Glo luminescence, at 10 µM, stronger effect = lower value. A general note: In ATP-based viability assays light output follows the ATP content of the culture.
Test [4] in a line: HUVEC growth inhibition – cell-based, human, primary screen (AID 575;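 active = viability at or below 30% in both replicate assays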;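 note: 100% = median of untreated cell wells with 0.1% DMSO on each plate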). Conditions: HUVEC proliferation, CellTiter-Glo luminescence, 72 h; at 10 µM; stronger effect = lower value. A digest of the protocol:
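Timing: 72 h treatment at 37 °C; material: HUVEC primary cells; technique: CellTiter-Glo luminescence measuring cellular ATP; controls: vehicle and MePR control wells; measure: percent of median DMSO-control luminescence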

Test [5] can be described thus: MRP1 drug-resistance reversers in H69AR cells – cell-based, doxorubicin co-treatment, pilot screen (AID 601;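 active = viability loss from added drug above about 55%, and viability with drug at most 40%, in both replicates, limit read from the data, passing the limit was not always enough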). Conditions: CellTiter-Glo, 72 h, at 10 µM; for differential viability (reversal): stronger effect = higher value.
Test [6] is described as follows: yeast transport mutant growth inhibition pilot in 384-well plates, post-Golgi transport modulator project (AID 636; in the data active = inhibition above about 31%). Conditions: absorbance 615 nm, about 18 h, stronger effect = higher value.
Test [7] can be described thus: growth suppression of yeast trafficking mutant, preliminary HTS, modulators of trafficking downstream of Golgi apparatus project, 1536-format plate, OD 615 nm (AID 637; in the data active = inhibition above about 30%). To be noted: yeast transport mutant growth, absorbance 615 nm, 18 h; stronger effect = higher value.
Test [8] in a line: H69AR cell proliferation blockers – human, duplicate replicates, primary screen (AID 580;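 active = viability at or under a set limit in both replicates, limit being median viability minus 3 SD, cut at about 48% in these data, passing the limit was not always enough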;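 note: 100% = mean luminescence of untreated wells and 0% = no signal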). To be noted: H69AR lung tumor cells viability, ATP luminescence, 72 h; at 10 µM; stronger effect = lower value.
[9] abbreviates: H69AR cells + 2 uM doxorubicin, measured here: viability with 2 uM doxorubicin, stronger effect = lower value.
[10] abbreviates: H69AR cells, compound alone cytotoxicity.

Active and inactive are the calls of the source.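 Rule for the calls, unless noted: active = Her2 level under about 52% in both replicate screens, with viability over 70% of control (limit read from the data); inconclusive = Her2 under the limit in one screen only, or viability under 70%; inactive = Her2 level above the set limit.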

In the case of `OC(CN1CCOCC1)Cn1c(-c2cccc(Cl)c2)nc2ccccc21` (configuration not stated), the viability in test [1] was 100%; in test [3], 100% (inactive); in test [4] it was 54.4% (inactive); in test [5] (setting [9]) it was 66%; in test [5] (setting [10]), 18.5%. Further, the Her2 level in test [2] was 80% (inactive). In test [5] (H69AR cells + 2 uM doxorubicin), the differential viability (reversal) was -47.5% (inactive). Besides, the figures for the inhibition in test [6] and in test [7] were -6.75% (inactive) and -1.11% (inactive), respectively.

With `COc1ccc(N2C(=O)C(Cl)=C(Nc3c(C)n(C)n(-c4ccccc4)c3=O)C2=O)cc1`, the viability is 94% in test [1]; 94% (inactive) in test [3]; 81.1% (inactive) in test [4]; 35.3% in test [5] (setting [9]); 45.3% in test [5] (setting [10]). Further, the Her2 level in test [2] is 68% (inactive). Also, in test [5] (H69AR cells + 2 uM doxorubicin), the differential viability (reversal) was 10% (inactive). Besides, the inhibition in test [6] is -1.71% (inactive); in test [7], -6.03% (inactive).

As to `CN(C)CC(O)COc1ccc(-c2ccc(C#N)cc2)cc1` (configuration not stated), the viability was 79.5% in test [1]; 79.5% (inactive) in test [3]; 96% (inactive) in test [8]; 81.8% in test [5] (setting [9]); 96% in test [5] (setting [10]). The Her2 level in test [2] is 109% (inactive). In addition, the differential viability (reversal) in test [5] (H69AR cells + 2 uM doxorubicin) was 14.3% (inactive). Besides, the inhibition in test [6] is 0.27% (inactive); in test [7], -6.61% (inactive).

In the case of `O=C(NC1CCCCC1)C(c1ccccc1)N(Cc1ccco1)C(=O)Cn1cnc2ccccc21` (configuration not stated), the viability in test [1] is 102%; in test [3], 102% (inactive); in test [8], 78.3% (inactive); in test [5] (setting [9]), 70.1%; in test [5] (setting [10]), 78.3%. Moreover, the Her2 level in test [2] was 90% (inactive). In test [5] (H69AR cells + 2 uM doxorubicin), the differential viability (reversal) is 8.18% (inactive). Moreover, the results for the inhibition in test [6] and in test [7] were -5.33% (inactive) and -4.92% (inactive), respectively.

Regarding `O=C(O)CCc1cc(I)c(Oc2ccc(O)c(I)c2)c(I)c1`, the viability in test [1] is 104%; in test [3] it was 104% (inactive); in test [8] it was 102% (inactive); in test [5] (setting [9]), 98.8%; in test [5] (setting [10]), 102%. In test [2], the Her2 level was 76.5% (inactive). Moreover, the differential viability (reversal) in test [5] (H69AR cells + 2 uM doxorubicin) is 3.29% (inactive).

On to `O=C(CN1CCC(c2nc3ccccc3s2)CC1)NCc1cccs1`, for which the viability is 110% in test [1]; 110% (inactive) in test [3]; 85.3% (inactive) in test [8]; 88.6% in test [5] (setting [9]); 85.3% in test [5] (setting [10]). The Her2 level in test [2] is 91% (inactive). Besides, the differential viability (reversal) in test [5] (H69AR cells + 2 uM doxorubicin) was -3.33% (inactive). The results for the inhibition in test [6] and in test [7] were -0.8% (inactive) and 6.72% (inactive), respectively.

With `COc1ccc(-c2n[nH]c(C)c2-c2ccc(Cl)cc2)c(O)c1OC`, the viability in test [1] is 83.5%; in test [3], 83.5% (inactive); in test [8] it was 23.2% (active); in test [5] (setting [9]) it was 33.8%; in test [5] (setting [10]) it was 23.2%. Besides, the Her2 level in test [2] was 109% (inactive). Besides, the differential viability (reversal) in test [5] (H69AR cells + 2 uM doxorubicin) was -10.6% (inactive). In addition, the inhibition was -0.92% (inactive) in test [6] and 4.26% (inactive) in test [7].

As to `CCc1cc2c(=O)c(-c3ccc4c(c3)OCCO4)coc2cc1OC(=O)c1ccco1`, the viability in test [1] is 72.5%; in test [3], 72.5% (inactive); in test [4] it was 64.3% (inactive); in test [5] (setting [9]), 63.9%; in test [5] (setting [10]), 50.5%. Besides, the Her2 level in test [2] is 68% (inactive). In addition, the differential viability (reversal) in test [5] (H69AR cells + 2 uM doxorubicin) is -13.3% (inactive). In addition, the inhibition is -3.29% (inactive) in test [6] and 2.79% (inactive) in test [7].

For `CCOC(=O)N1CCC(NC(=O)c2ccc3nc(N4CCOCC4)sc3c2)CC1`, the viability in test [1] is 102%; in test [3] it was 102% (inactive); in test [8], 97.1% (inactive); in test [5] (setting [9]), 99.7%; in test [5] (setting [10]), 97.1%. The Her2 level in test [2] is 105% (inactive). Moreover, the differential viability (reversal) in test [5] (H69AR cells + 2 uM doxorubicin) was -2.62% (inactive). The inhibition in test [6] was -4.74% (inactive); in test [7], -0.32% (inactive).

Take `CCOC(=O)c1cnn(-c2ncnc3c2cnn3Cc2ccccc2)c1N`: the viability in test [1] was 99.5%; in test [3], 99.5% (inactive); in test [8] it was 17.2% (active); in test [5] (setting [9]) it was 31.5%; in test [5] (setting [10]), 17.2%. In addition, the Her2 level in test [2] was 84.5% (inactive). For the same compound, in test [5] (H69AR cells + 2 uM doxorubicin), the differential viability (reversal) is -14.3% (inactive). The inhibition is -5.33% (inactive) in test [6] and -2.58% (inactive) in test [7].

For `O=c1c2ccccc2nc(SCc2nnc(-c3ccccc3Br)o2)n1-c1ccccc1`, the viability was 77% in test [1]; 77% (inactive) in test [3]; 84.2% (inactive) in test [8]; 87.5% in test [5] (setting [9]); 84.2% in test [5] (setting [10]). In addition, in test [2], the Her2 level was 95.5% (inactive). Moreover, the differential viability (reversal) in test [5] (H69AR cells + 2 uM doxorubicin) was -3.29% (inactive). The inhibition in test [6] was -0.27% (inactive); in test [7], 3.77% (inactive).

`CCOc1cc(NC(=O)c2ccco2)c(OCC)cc1NC(=O)CCc1ccc(OC)cc1`: the viability in test [1] was 89%; in test [3], 89% (inactive); in test [8], 78.7% (inactive); in test [5] (setting [9]) it was 88.6%; in test [5] (setting [10]), 78.7%. The Her2 level in test [2] was 88% (inactive). In addition, the differential viability (reversal) in test [5] (H69AR cells + 2 uM doxorubicin) is -9.95% (inactive). Further, the inhibition in test [6] was 2% (inactive); in test [7] it was 1.31% (inactive).

`CCOC(=O)/C=C(\C)Sc1cc(=O)oc2ccccc12`: the viability was 94.5% in test [1]; 94.5% (inactive) in test [3]; 6.09% (active) in test [8]; 3.73% in test [5] (setting [9]); 6.09% in test [5] (setting [10]). Moreover, in test [2], the Her2 level is 47.5% (active). Moreover, the differential viability (reversal) in test [5] (H69AR cells + 2 uM doxorubicin) was 2.37% (inactive). Moreover, the inhibition in test [6] is -0.92% (inactive); in test [7], 1.45% (inactive).

`CCCOc1ccccc1C1CC(=O)Nc2cc3c(cc21)OCCO3` (configuration not stated): the viability in test [1] was 84%; in test [3], 84% (inactive); in test [8], 34.3% (active); in test [5] (setting [9]), 73.5%; in test [5] (setting [10]), 34.3%. In addition, the Her2 level in test [2] is 67% (inactive). The differential viability (reversal) in test [5] (H69AR cells + 2 uM doxorubicin) is -39.2% (inactive). The inhibition in test [6] was -4.93% (inactive); in test [7], -2.3% (inactive).

In the case of `Nc1nc(N2CCN(C/C=C/c3ccccc3)CC2)nc2ccccc12`, the viability in test [1] is 80.5%; in test [3], 80.5% (inactive); in test [8], 92% (inactive); in test [5] (setting [9]) it was 86.1%; in test [5] (setting [10]), 92%. Moreover, the Her2 level in test [2] is 98.5% (inactive). Also, the differential viability (reversal) in test [5] (H69AR cells + 2 uM doxorubicin) is 5.93% (inactive). Also, the inhibition in test [6] is -5.07% (inactive); in test [7], -2.13% (inactive).

On to `O=C(CSc1n[nH]c(-c2ccco2)n1)Nc1sc2c(c1C(=O)Nc1ccccc1)CCCC2`, for which the viability in test [1] is 99.5%; in test [3], 99.5% (inactive); in test [8], 65.9% (inactive); in test [5] (setting [9]) it was 78.9%; in test [5] (setting [10]), 65.9%. For the same compound, the Her2 level in test [2] is 99% (inactive). For the same compound, the differential viability (reversal) in test [5] (H69AR cells + 2 uM doxorubicin) is -13% (inactive). The inhibition in test [6] is -4.42% (inactive); in test [7], -10.7% (inactive).

As usually defined, the viability is a read-out of living cells in per cent, often relative to untreated cells. A word on the inhibition: it is the relative decrease from the control value, in per cent.
